Assay results reported in ChEMBL document CHEMBL5678806, “NMS-P937, an orally available, specific small-molecule polo-like kinase 1 inhibitor with antitumor activity in solid and hematologic malignancies” (Mol Cancer Ther, 2012).
Active and inactive are the calls of the source. The rule behind the calls is not given here.

Tests used:
[1] = tested on: A2780; experiment: Induction of cell cycle arrest in human A2780 cells assessed as accumulation of cells in G2/M phase by measuring CDK1 phosphorylation on Tyr15 incubated for 24 hrs by Western blotting analysis; type: functional, cell-based; conditions: dose 0.02-0.2 µmol/L
In short: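 A2780 ovarian carcinoma cells treated 24 h with a range of concentrations, with DMSO and nocodazole controls. 20 µg protein extract separated by SDS-PAGE and immunoblotted with chemiluminescent detection. Probed for total and phospho-Thr210 PLK1, phospho-Ser10 histone H3, phospho-Thr199 NPM and phospho-Tyr15 CDK1. Total NPM, tubulin and total CDK1 served as loading controls.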

[2] = tested on: SK-MEL-5; experiment: Antiproliferative activity against human SK-MEL-5 cells assessed as inhibition of cell growth incubated for 72 hrs by cell-titer glo assay; type: functional, cell-based; conditions: SK-MEL-5, 72 h
[3] = target: Dual specificity protein kinase CLK2 (Homo sapiens) (UniProt P49760); experiment: Inhibition of N-terminal GST-tagged recombinant human CLK2 (138 to end residues) expressed in baculovirus infected Sf21 cells assessed as residual activity at 0.1 uM relative to control
Chain of Dual specificity protein kinase CLK2 (Homo sapiens) (P49760 whole entry, looked up): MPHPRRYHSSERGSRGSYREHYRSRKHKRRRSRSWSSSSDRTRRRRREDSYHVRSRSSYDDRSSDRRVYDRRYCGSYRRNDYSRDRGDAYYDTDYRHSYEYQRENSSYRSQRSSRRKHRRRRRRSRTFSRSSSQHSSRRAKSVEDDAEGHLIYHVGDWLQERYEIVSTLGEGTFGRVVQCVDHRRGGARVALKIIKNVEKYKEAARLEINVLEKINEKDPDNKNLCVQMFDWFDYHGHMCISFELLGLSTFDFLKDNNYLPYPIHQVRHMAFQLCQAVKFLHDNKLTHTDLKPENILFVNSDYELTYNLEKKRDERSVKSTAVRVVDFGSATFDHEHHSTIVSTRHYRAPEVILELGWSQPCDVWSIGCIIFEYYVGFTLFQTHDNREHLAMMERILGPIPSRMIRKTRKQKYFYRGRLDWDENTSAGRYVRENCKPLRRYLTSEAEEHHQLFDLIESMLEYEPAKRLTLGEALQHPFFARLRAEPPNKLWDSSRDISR

[4] = tested on: RERF-LC-AI; experiment: Antiproliferative activity against human RERF-LC-AI cells assessed as inhibition of cell growth incubated for 72 hrs by cell-titer glo assay; type: functional, cell-based
In short: (§1)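 Cells from ATCC or ECACC, kept in supplier-recommended medium with 1% penicillin-streptomycin at 37°C, 5% CO₂. Seeded at 10,000–30,000/cm² (adherent) or 100,000/mL (nonadherent) in medium with 10% fetal calf serum. Dosed after 24 h in duplicate with serial dilutions. Viable cells read by CellTiter-Glo 72 h later. IC50 from sigmoidal fit. At least two independent experiments.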

[5] = target: Cyclin-dependent kinase 2/cyclin E1 (Homo sapiens, UniProt P24941); experiment: Inhibition of CDK2/CycE (unknown origin) in presence of [gamma-33P]ATP; type: protein-complex assay
[6] = target: Aurora kinase A (Homo sapiens) (UniProt O14965); experiment: Inhibition of N-terminal 6His-tagged recombinant full-length human Aurora-A expressed in Sf21 cells assessed as residual activity at 1 uM relative to control
Chain of Aurora kinase A (Homo sapiens) (O14965 whole entry): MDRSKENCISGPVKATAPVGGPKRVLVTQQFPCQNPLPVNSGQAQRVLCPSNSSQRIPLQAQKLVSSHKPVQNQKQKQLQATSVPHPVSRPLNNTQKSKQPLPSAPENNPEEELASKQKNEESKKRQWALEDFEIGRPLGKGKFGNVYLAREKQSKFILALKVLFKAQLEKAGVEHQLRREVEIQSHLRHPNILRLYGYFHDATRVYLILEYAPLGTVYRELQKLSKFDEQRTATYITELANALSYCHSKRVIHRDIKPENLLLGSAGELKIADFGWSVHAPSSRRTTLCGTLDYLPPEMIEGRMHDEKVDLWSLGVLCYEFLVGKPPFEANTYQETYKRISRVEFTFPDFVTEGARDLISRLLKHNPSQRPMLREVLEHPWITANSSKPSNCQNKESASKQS

[7] = Tmax in nu/nu mouse at 10 mg/kg, po by LC-MS analysis; type: ADME, organism-based; conditions: in vivo
[8] = tested on: A2780; experiment: Antiproliferative activity against human A2780 cells assessed as reduction in cell number at 0.5 to 1 uM incubated for 8 hrs followed by compound washout and measured after 24 to 48 hrs by cell titer glow assay; type: functional, cell-based; conditions: dose 0.5-1 µM
In short: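 A2780 cells exposed to 0.5 or 1 μmol/L for 8 hours, then compound withdrawn; cells replated and grown 24 and 48 hours in drug-free medium before assessing cell growth.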

[9] = tested on: A2780; experiment: In vivo inhibition of PLK1 in human A2780 cells xenografted in nu/nu mouse assessed as decreased TCTP phosphorylation on Ser46 at 90 to 120 mg/kg, po administered for 6 to 12 hrs by Western blotting analysis; type: functional, organism-based; conditions: dose lower 90.0 mg/kg, dose upper […], time lower 6.0 hrs
[10] = tested on: HCT-116; experiment: Antitumor activity against human HCT-116 cells xenografted in nu/nu mouse assessed as tumor growth inhibition at 60 mg/kg administered for 10 days relative to control; type: functional; conditions: HCT-116, 240 h, time 10 day, read-out: TGI
[11] = tested on: A2780; experiment: Antiproliferative activity against human A2780 cells assessed as inhibition of cell growth incubated for 72 hrs by cell-titer glo assay; type: functional, cell-based; conditions: A2780, 72 h
In short: (§2)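 Cells seeded 10,000–30,000/cm² (adherent) or 100,000/mL (suspension) in medium with 10% fetal calf serum; after 24 h treated in duplicate with serial dilutions for 72 h. Viable cells read by CellTiter-Glo luminescence; IC50 from sigmoidal fit; at least two independent experiments.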

[12] = target: Serine/threonine-protein kinase PLK3 (Homo sapiens) (UniProt Q9H4B4); experiment: Inhibition of PLK3 (unknown origin) at 10 micromol/L in presence of [gamma-33P]ATP relative to control; conditions: dose 10.0 µmol/L
Chain of Serine/threonine-protein kinase PLK3 (Homo sapiens) (Q9H4B4 whole entry, looked up): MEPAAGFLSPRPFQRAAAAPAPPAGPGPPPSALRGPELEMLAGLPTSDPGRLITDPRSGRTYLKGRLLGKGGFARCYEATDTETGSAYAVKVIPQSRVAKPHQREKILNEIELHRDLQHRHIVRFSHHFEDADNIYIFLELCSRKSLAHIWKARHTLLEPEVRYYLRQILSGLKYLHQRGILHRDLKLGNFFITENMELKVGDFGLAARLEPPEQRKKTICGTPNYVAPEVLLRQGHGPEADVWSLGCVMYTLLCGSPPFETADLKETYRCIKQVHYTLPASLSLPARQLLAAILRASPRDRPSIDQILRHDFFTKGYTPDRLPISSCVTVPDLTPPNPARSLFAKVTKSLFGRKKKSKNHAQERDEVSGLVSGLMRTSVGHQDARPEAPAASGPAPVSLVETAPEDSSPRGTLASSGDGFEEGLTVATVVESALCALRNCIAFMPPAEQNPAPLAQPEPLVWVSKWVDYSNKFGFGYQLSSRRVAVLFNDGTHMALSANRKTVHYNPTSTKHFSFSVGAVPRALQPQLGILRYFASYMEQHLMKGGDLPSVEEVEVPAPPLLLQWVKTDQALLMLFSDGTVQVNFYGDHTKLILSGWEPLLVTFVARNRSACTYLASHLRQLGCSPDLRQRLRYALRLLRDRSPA

[13] = target: Testis-specific serine/threonine-protein kinase 1 (Homo sapiens) (UniProt Q9BXA7); experiment: Inhibition of 6His-tagged recombinant human full length TSSK1 expressed in baculovirus infected Sf21 cells assessed as residual activity at 0.1 uM relative to control
Chain of Testis-specific serine/threonine-protein kinase 1 (Homo sapiens) (Q9BXA7 whole entry, the tested form may be a part): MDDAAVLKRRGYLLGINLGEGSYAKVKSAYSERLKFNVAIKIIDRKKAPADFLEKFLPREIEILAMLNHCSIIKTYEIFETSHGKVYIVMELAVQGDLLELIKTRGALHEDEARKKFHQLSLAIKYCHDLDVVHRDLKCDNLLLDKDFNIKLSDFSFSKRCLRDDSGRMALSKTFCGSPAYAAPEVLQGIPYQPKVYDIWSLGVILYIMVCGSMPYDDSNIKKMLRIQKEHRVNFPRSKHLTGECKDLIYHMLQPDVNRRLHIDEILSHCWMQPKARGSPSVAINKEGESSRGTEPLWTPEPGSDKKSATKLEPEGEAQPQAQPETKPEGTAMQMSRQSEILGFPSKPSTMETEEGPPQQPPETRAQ

[14] = target: Insulin receptor (Homo sapiens, UniProt P06213); experiment: Inhibition of N-terminal His6-tagged recombinant human IR (1005 to 1310 residues) expressed in baculovirus infected Sf21 cells assessed as residual activity at 1 uM relative to control
Chain of Insulin receptor (P06213 28-758 limits assumed): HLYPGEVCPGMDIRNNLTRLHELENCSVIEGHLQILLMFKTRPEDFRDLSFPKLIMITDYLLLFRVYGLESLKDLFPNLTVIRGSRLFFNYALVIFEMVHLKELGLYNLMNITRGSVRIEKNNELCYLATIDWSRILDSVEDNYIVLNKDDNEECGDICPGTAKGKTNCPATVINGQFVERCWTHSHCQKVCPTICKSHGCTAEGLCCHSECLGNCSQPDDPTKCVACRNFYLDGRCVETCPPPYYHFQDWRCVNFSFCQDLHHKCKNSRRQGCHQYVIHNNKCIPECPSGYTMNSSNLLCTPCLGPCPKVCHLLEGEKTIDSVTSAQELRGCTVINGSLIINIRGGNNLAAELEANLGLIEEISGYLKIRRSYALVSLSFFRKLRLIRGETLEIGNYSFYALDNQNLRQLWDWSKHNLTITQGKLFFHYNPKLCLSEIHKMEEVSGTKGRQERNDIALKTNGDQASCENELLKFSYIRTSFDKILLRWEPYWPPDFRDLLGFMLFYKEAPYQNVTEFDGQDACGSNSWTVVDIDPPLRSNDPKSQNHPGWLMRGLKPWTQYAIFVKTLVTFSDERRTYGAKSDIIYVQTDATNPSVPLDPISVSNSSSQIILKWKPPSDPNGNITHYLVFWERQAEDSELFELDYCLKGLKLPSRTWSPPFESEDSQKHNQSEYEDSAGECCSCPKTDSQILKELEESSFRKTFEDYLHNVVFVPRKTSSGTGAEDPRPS
Chain of Insulin receptor (P06213 763-1382 limits assumed): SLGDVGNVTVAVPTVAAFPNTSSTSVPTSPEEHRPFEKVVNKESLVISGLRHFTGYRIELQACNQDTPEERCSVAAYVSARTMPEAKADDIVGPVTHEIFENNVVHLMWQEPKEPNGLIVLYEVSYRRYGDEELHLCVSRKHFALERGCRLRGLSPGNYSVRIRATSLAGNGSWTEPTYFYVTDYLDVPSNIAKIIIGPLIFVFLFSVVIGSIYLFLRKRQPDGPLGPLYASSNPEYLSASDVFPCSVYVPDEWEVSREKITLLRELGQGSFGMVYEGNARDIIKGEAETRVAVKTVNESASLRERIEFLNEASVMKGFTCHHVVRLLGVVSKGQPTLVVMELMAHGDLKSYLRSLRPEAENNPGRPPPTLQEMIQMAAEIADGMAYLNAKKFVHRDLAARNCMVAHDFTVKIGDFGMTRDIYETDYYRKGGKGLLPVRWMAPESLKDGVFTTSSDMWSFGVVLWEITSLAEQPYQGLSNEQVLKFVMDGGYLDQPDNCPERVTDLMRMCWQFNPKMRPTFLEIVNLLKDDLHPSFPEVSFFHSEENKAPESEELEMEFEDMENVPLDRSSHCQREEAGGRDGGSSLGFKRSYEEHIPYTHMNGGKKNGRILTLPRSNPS

[15] = tested on: JIMT-1; experiment: Antiproliferative activity against human JIMT-1 cells assessed as inhibition of cell growth incubated for 72 hrs by cell-titer glo assay; type: functional, cell-based; conditions: JIMT-1, 72 h
In short: (§3)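 Cells seeded at 10,000–30,000/cm² (adherent) or 100,000/mL (nonadherent) in medium with 10% fetal calf serum; after 24 h, treated in duplicate with serial dilutions for 72 h. Viable cell number read by CellTiter-Glo luminescence; IC50 from sigmoidal fit; at least two independent experiments.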

[16] = tested on: MV4-11; experiment: Antiproliferative activity against human MV4-11 cells assessed as inhibition of cell growth incubated for 72 hrs by cell-titer glo assay; type: functional, cell-based; conditions: MV4-11, 72 h; in short: as §1
[17] = target: Tyrosine-protein kinase SYK (Homo sapiens, UniProt P43405); experiment: Inhibition of N-terminal His6-tagged recombinant full-length human Syk expressed in baculovirus infected Sf21 cells assessed as residual activity at 1 uM relative to control
[18] = tested on: A-431; experiment: Antiproliferative activity against human A-431 cells assessed as inhibition of cell growth incubated for 72 hrs by cell-titer glo assay; type: functional, cell-based; conditions: A-431, 72 h; in short: as §2
[19] = target: Protein kinase C beta type (Homo sapiens, UniProt P05771); experiment: Inhibition of N-terminal His6-tagged recombinant human PKCbetaI (2 to end) expressed in Sf21 cells assessed as residual activity at 0.1 uM relative to control
Chain of Protein kinase C beta type (P05771 2-671 limits assumed): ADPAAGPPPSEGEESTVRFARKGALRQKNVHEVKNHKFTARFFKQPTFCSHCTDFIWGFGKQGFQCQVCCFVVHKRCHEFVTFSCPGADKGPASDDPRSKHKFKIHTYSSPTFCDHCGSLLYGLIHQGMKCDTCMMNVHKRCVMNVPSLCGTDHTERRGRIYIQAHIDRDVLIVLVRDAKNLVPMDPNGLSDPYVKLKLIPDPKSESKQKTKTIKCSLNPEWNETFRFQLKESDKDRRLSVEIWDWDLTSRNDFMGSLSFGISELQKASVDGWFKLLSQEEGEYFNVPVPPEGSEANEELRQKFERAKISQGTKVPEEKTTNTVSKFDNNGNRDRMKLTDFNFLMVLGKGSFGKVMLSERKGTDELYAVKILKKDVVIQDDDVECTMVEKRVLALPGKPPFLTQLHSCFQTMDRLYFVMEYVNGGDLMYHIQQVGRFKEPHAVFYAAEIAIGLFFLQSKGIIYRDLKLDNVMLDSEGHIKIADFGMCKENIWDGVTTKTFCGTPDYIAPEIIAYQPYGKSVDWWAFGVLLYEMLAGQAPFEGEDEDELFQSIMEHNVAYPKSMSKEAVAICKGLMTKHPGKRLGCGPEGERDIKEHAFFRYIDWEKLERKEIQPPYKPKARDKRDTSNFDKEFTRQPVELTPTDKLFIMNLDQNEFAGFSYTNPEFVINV

[20] = tested on: MDA-MB-435S; experiment: Antiproliferative activity against human MDA-MB-435S cells assessed as inhibition of cell growth incubated for 72 hrs by cell-titer glo assay; type: functional, cell-based; in short: as §3
[21] = target: Serine/threonine-protein kinase MARK2 (Homo sapiens) (UniProt Q7KZI7); experiment: Inhibition of N-terminal His6-tagged recombinant full-length human PAR-1Balpha expressed in baculovirus infected Sf21 cells assessed as residual activity at 1 uM relative to control
Chain of Serine/threonine-protein kinase MARK2 (Homo sapiens) (Q7KZI7 whole entry): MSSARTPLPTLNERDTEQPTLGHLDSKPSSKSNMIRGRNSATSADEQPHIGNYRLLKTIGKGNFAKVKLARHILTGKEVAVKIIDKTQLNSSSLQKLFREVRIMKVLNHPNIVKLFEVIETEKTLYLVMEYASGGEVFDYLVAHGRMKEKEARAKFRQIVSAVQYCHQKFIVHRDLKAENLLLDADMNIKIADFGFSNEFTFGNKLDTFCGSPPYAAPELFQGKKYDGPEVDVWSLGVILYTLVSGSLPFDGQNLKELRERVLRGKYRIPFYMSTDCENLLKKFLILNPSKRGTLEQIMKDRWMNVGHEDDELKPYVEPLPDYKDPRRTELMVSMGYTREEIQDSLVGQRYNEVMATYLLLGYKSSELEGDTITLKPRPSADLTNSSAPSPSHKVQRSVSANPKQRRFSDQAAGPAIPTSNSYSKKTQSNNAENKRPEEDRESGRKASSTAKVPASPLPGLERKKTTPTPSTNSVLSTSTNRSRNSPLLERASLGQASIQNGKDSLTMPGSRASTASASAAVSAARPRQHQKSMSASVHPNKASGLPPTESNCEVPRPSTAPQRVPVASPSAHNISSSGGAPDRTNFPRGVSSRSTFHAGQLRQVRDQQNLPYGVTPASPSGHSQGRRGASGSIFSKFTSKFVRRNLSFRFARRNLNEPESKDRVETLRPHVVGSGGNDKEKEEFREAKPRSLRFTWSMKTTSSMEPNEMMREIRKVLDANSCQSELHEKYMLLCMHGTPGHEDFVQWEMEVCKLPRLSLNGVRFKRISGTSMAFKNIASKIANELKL

[22] = AUC in Sprague-Dawley rat at 10 mg/kg, iv by LC-MS analysis; type: ADME, organism-based; conditions: in vivo
[23] = target: CDK6/cyclin D3 (Homo sapiens) (UniProt P30281+Q00534); experiment: Inhibition of N-terminal His6-tagged full-length human CDK6/N-terminal GST-tagged full-length human cyclinD3 expressed in Sf21 cells assessed as residual activity at 0.1 uM relative to control

SMILES: CN1CCN(c2ccc(OC(F)(F)F)c(Nc3ncc4c(n3)-c3c(c(C(N)=O)nn3CCO)CC4)c2)CC1 [ONVANSERTIB]
- Activity [1]: Dose-Dependent Effect
- IC50 [2]: 513 nM
- Activity [3]: 52%
- IC50 [4]: 90 nM
- IC50 [5]: > 10000 nM
- Activity [6]: 113%
- Tmax [7]: 24 min
- Activity [8]: Active
- inhibition [9]: Active
- inhibition in vivo at 60 mg/kg [10]: 89%
- IC50 [11]: 40 nM
- inhibition [12]: 40.2%
- Activity [13]: 67%
- Activity [14]: 90%
- IC50 [15]: 105 nM
- IC50 [16]: 58 nM
- Activity [17]: 89%
- IC50 [18]: 59 nM
- Activity [19]: 85%
- IC50 [20]: 23 nM
- Activity [21]: 87%
- AUC [22]: 13.8 µM·h
- Activity [23]: 114%
